IDH1 R132H inh = inhibitors of IDH1 R132H reductase, primary screen, biochemical, plate reader, single point | diaphorase/resazurin fluorescence, 60 min | inhibition, % at 10 µM | 70,000 compounds, 0.18% hits; in the data active = inhibition above about 34%; inconclusive = no clear call, values can overlap the other calls; inactive = below about 11%;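 note: 0% = DMSO and 100% = no enzyme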
Target sequence (O75874 whole entry R132H): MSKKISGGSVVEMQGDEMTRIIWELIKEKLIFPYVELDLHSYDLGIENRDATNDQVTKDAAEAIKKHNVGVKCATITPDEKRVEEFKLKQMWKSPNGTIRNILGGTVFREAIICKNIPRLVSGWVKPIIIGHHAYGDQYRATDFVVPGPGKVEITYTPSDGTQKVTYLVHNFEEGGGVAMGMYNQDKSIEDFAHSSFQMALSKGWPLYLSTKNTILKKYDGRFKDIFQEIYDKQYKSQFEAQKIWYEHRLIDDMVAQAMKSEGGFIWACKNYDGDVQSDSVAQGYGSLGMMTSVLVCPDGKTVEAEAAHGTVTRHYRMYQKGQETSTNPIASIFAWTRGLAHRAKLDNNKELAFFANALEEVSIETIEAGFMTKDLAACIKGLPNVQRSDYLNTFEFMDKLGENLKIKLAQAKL
T cruzi growth-1 = T. cruzi intracellular proliferation inhibitors, primary screen, cell-based, beta-gal Tulahuen parasites, NIH3T3 host, luminescence. 77,000 compounds, 5.9% hits. T. cruzi beta-gal in NIH3T3, GalScreen luminescence, 90 h. AID 624255, 2012. inhibition, % at 8.34 µM;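 active = mean inhibition above about 93%, with at least 55% of replicates each passing it, limit read from the data, passing the limit was not always enough; inconclusive = only one of those two conditions holds; inactive = neither condition holds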
KDM4C inh = inhibitors of GASC-1 (KDM4C) histone demethylase, primary screen, biochemical, single concentration HTS; Lysine-specific demethylase 4C (Homo sapiens), Q9H3R0; GST-KDM4C 2-372, H3K9me3 peptide, LANCE TR-FRET; inhibition, % at 12.5 µM; 96,000 compounds, 0.15% hits;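 active = mean replicate inhibition above about 25%, with at least 55% of replicates also reaching it, limit read from the data, passing the limit was not always enough; inconclusive = only one of those two conditions met; inactive = neither condition met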
Target sequence (Q9H3R0 2-372 limits assumed): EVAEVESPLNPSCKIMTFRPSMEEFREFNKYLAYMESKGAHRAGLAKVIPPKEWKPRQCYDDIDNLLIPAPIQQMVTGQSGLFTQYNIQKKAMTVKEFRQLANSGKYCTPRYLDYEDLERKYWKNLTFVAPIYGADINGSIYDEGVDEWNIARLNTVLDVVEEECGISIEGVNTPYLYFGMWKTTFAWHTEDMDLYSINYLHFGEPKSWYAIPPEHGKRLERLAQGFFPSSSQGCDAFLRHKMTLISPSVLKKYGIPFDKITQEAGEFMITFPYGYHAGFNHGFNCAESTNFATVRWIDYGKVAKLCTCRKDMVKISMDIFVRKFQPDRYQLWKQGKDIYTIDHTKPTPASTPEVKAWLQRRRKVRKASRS
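Material: GST-tagged GASC-1 (JMJD2C) catalytic fragment, aa 2-372. Input: enzyme final amount 10 nM. Medium: HEPES buffer, pH 7.5, plus ascorbate. Reagent: H3K9me3 peptide substrate, Fe(II), 2-oxoglutarate. Doses: single dose. Times: reaction 30 min RT, detection step 1 h RT. Measured by: LANCE TR-FRET. Evaluation: Fall in 671/618 emission ratio as inhibition.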
T cruzi growth-2 = T. cruzi intracellular proliferation inhibitors, confirmation, cell-based, NIH3T3 host, beta-gal parasite, luminescence, cherry-pick; shares compounds with T cruzi growth-1; T. cruzi beta-gal in NIH3T3, GalScreen luminescence, 90 h; inhibition, % at 8.35 µM; 5,600 compounds, 72% hits; AID 651739, 2012;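 active = mean replicate inhibition above about 95% and at least 55% of replicates individually reaching it, limit read from the data; inconclusive = only one of the two criteria is met; inactive = neither criterion is met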
T cruzi growth-3 = inhibitors of intracellular T. cruzi replication, confirmation, NIH3T3 host cells, beta-gal parasites, cherry-pick, set 2 | shares compounds with T cruzi growth-1 | T. cruzi beta-gal in NIH3T3, GalScreen luminescence, 90 h | inhibition, % at 2.09 µM | 5,600 compounds, 21% hits;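 active = mean inhibition above about 95%, with at least 55% of replicates also reaching it, limit read from the data; inconclusive = meets just one of the two conditions; inactive = meets neither condition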;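 note: plate controls were neutral control median for no effect and positive control median for full effect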
NIH3T3 tox = cytotoxicity in mouse NIH/3T3 fibroblasts, confirmation, cytotoxicity control for T. cruzi proliferation inhibitor project, cell-based, cherry-pick, single point. 5,600 compounds, 14% hits. cytotoxicity (signal decrease), % at 8.35 µM. shares compounds with T cruzi growth-1. NIH/3T3 viability, CellTiter-Glo ATP luminescence, 90 h;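 active = mean signal decrease across replicates above about 35% based on untreated-well scatter, with enough replicates individually passing, limit read from the data; inconclusive = no rule stated though some were filed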;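 note: 0% = median of neutral control wells and 100% = median of positive control wells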
NIH3T3 tox 2 = NIH/3T3 fibroblast cytotoxicity, confirmation, cytotoxicity control, cell-based, cherry-pick, single point, set 2. NIH/3T3 viability, CellTiter-Glo ATP luminescence, 90 h. shares compounds with T cruzi growth-1. 5,600 compounds, 56% hits. inhibition, % at 24.9 µM;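 active = mean loss of cell viability signal at or above a set limit, and enough replicates individually reaching it; inconclusive = meets only the mean limit or only the replicate share; inactive = meets neither condition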;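 note: 0% = median of neutral control wells and 100% = median of positive control wells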
An asterisk follows results filed as active; ? = inconclusive; nt = no result shown; ! = repeats disagree. Only a selection was taken, and hits are over-represented in it overall.

SMILES | IDH1 R132H inh | T cruzi growth-1 | KDM4C inh | T cruzi growth-2 | T cruzi growth-3 | NIH3T3 tox | NIH3T3 tox 2
Cc1ccc(Cl)cc1NC(=O)CSc1cc(C)c2cccc(C)c2n1 | -0.1 | nt | nt | nt | nt | nt | nt
C[C@H](CO)N1C[C@H](C)[C@@H](CN(C)C(=O)Nc2ccccc2)OCCCC[C@H](C)Oc2ccc(NC(=O)Nc3ccc(F)cc3)cc2C1=O | nt | 100.1* | -0.4 | ? | -21.9 | -10.5 | 24.0
COc1ccccc1OCCSc1n[nH]c2nc3ccccc3n12 | -0.4 | nt | nt | nt | nt | nt | nt
C[C@@H]1CN([C@@H](C)CO)C(=O)c2cccc(NC(=O)C3CC3)c2O[C@@H]1CN(C)Cc1ccc(C(=O)Nc2ccccc2N)cc1 | nt | 76.3 | 3.0 | nt | nt | nt | nt
O=C(C[C@H]1C=C[C@H](NS(=O)(=O)c2ccc(F)cc2)[C@H](CO)O1)N1CCC(Cc2ccccc2)CC1 | -0.2 | ? | 1.2 | 106.9* | -15.1 | -18.1 | 15.7
CN(C[C@H]1[C@H](c2ccccc2)[C@@H](CO)N1C(=O)C1CCC1)C(=O)c1ccccn1 | nt | 15.0 | 0.4 | nt | nt | nt | nt
O=C(C[C@H]1CC[C@H](NC(=O)Nc2ccccc2)[C@H](CO)O1)NCc1ccccn1 | 0.2 | -56.3 | -0.2 | nt | nt | nt | nt
COc1ccc(NC(=S)N2CCN(Cc3c(C)nn(C)c3C)CC2)cc1OC | -0.9 | nt | nt | nt | nt | nt | nt
CN1c2ccc(-c3ccccc3)cc2[C@@H]2[C@@H](CCN2C(=O)Cc2cccnc2)[C@@H]1CO | nt | 106.0* | 0.0 | 108.8* | 71.0 | 2.1 | 1.4
O=C(NCc1ccc(F)cc1)[C@H]1[C@H](CO)[C@H]2Cn3c(cccc3=O)[C@@H]1N2Cc1cccnc1 | nt | 99.1* | -1.3 | 89.3 | -13.3 | -3.4 | -11.0
CCCNC(=O)N(C)C[C@H]1Oc2cc(-c3cccnc3)ccc2S(=O)(=O)N([C@@H](C)CO)C[C@@H]1C | 0.5 | ? | -0.5 | ? | 76.7 | 14.7 | 6.2
O=C(C[C@H]1CC[C@H]2[C@@H](COC[C@H](O)CN2Cc2ccc(Oc3ccccc3)cc2)O1)Nc1nccs1 | nt | 190.7* | 2.8 | 102.9* | 53.5 | 3.0 | 19.8
C[C@H](CO)N1C[C@H](C)[C@H](CN(C)S(=O)(=O)c2ccc(Cl)cc2)OCCCC[C@H](C)Oc2ccc(NC(=O)CCC(F)(F)F)cc2C1=O | nt | 71.5 | -2.0 | nt | nt | nt | nt
Cc1cccc(-c2ccc([C@H]3[C@H](CO)N4CCCCN(Cc5cncnc5)C[C@@H]34)cc2)c1 | nt | 103.0* | -0.4 | 99.7* | 74.5 | 9.3 | 11.4
CC(C)C#Cc1ccc([C@H]2[C@@H](CO)N3CCCCN(C(=O)NC(C)C)C[C@@H]23)cc1 | nt | 44.7 | 0.5 | nt | nt | nt | nt
COc1ccc(NC(=O)Nc2cccc3c2O[C@@H](CN(C)Cc2ccc(Cl)c(Cl)c2)[C@@H](C)CN([C@@H](C)CO)C3=O)cc1 | 3.5 | 121.7* | -2.1 | 99.5* | 69.5 | 17.8 | 51.2*
CCCCCC1C(=O)O/C(=C\C(=O)O)C1=O (stereo not given) | 0.3 | nt | nt | nt | nt | nt | nt
COc1ccc(NC(=O)Nc2ccc3c(c2)C(=O)N([C@@H](C)CO)C[C@@H](C)[C@H](CN(C)CC2CCCCC2)OCCCC[C@@H](C)O3)cc1 | nt | ? | -0.1 | 98.5* | 59.0 | 15.2 | 103.8*
C[C@@H]1CN([C@H](C)CO)S(=O)(=O)c2ccc(C#Cc3ccc(F)cc3)cc2O[C@H]1CN(C)S(=O)(=O)c1ccc(F)cc1 | -3.3 | 109.8* | 0.4 | 98.1* | 110.1* | 40.7* | 54.9*
COC(=O)c1cc(NC(=O)COc2ccc(Cl)cc2C)cc(C(=O)OC)c1 | -0.1 | nt | nt | nt | nt | nt | nt
C[C@@H]1CCCCO[C@@H](CN(C)C(=O)Nc2ccc3c(c2)OCO3)[C@H](C)CN([C@@H](C)CO)C(=O)c2cc(NS(=O)(=O)c3ccccc3)ccc2O1 | nt | 50.0 | 0.6 | nt | nt | nt | nt
C[C@H](CO)N1C[C@H](C)[C@@H](CN(C)S(=O)(=O)c2ccc(F)cc2)Oc2cc(Br)ccc2S1(=O)=O | nt | 75.5 | -3.4 | nt | nt | nt | nt
C[C@H](CO)N1C[C@H](C)[C@H](CN(C)Cc2ccc(Oc3ccccc3)cc2)Oc2ccc(NS(=O)(=O)c3ccc(Cl)cc3)cc2C1=O | nt | ? | 1.0 | 106.9* | 63.9 | -0.2 | 104.4*
Cc1cccc(C)c1OCC(=O)Nc1cccnc1 | 0.0 | nt | nt | nt | nt | nt | nt
C[C@H](CO)N1C[C@H](C)[C@H](CN(C)C(=O)Nc2ccc(C(F)(F)F)cc2)OCCCC[C@H](C)Oc2ccc(NC(=O)Nc3ccc(C(F)(F)F)cc3)cc2C1=O | nt | 126.4* | -0.7 | 102.1* | 117.4* | 6.6 | 12.6
SMILES | IDH1 R132H inh | T cruzi growth-1 | KDM4C inh | T cruzi growth-2 | T cruzi growth-3 | NIH3T3 tox | NIH3T3 tox 2
C[C@@H]1CN([C@H](C)CO)C(=O)c2ccccc2-c2ccccc2CO[C@H]1CN(C)S(=O)(=O)c1ccc(C(F)(F)F)cc1 | nt | 95.7* | -0.4 | ? | 27.6 | -3.6 | 20.0
COc1cc(OC)c(NC(=O)CSc2ccccn2)cc1Cl | 0.0 | nt | nt | nt | nt | nt | nt
CC(C)(C)NC(=S)N1CCSCC1 | 1.2 | nt | nt | nt | nt | nt | nt
C[C@@H]1CCCCO[C@H](CN(C)Cc2ccccc2)[C@H](C)CN([C@H](C)CO)C(=O)c2cc(NS(=O)(=O)c3ccccc3)ccc2O1 | 1.7 | 100.8* | 0.8 | 98.2* | 78.8 | -8.2 | 41.2*
C[C@@H]1CCCCO[C@@H](CN(C)S(=O)(=O)c2cccs2)[C@H](C)CN([C@H](C)CO)C(=O)c2cc(NS(=O)(=O)c3ccc(Cl)cc3)ccc2O1 | 2.6 | 91.9 | -0.3 | nt | nt | nt | nt
COc1ccc(-c2ccc([C@H]3[C@H](C#N)N(C(=O)NC(C)C)[C@H]3CO)cc2)cc1 | nt | 89.9 | -1.2 | nt | nt | nt | nt
CCC(C)Nc1nc(OC)nc(Oc2ccc(=O)[nH]n2)n1 (stereo not given) | 0.6 | nt | nt | nt | nt | nt | nt
Cc1noc(C)c1S(=O)(=O)Nc1ccc2c(c1)CC(=O)N([C@H](C)CO)C[C@H](C)[C@@H](CN(C)Cc1ccc(Cl)c(Cl)c1)O2 | 0.3 | 100.0* | 5.6 | 106.0* | 70.6 | -2.7 | 104.4*
C[C@@H]1CN([C@H](C)CO)S(=O)(=O)c2ccc(C#CCN(C)C)cc2O[C@@H]1CN(C)Cc1ccccc1F | 0.0 | 26.8 | 2.0 | nt | nt | nt | nt
COc1ccc(NC(=O)Nc2ccc3c(c2)C(=O)N([C@@H](C)CO)C[C@@H](C)[C@@H](CN(C)CC2CCCCC2)OCCCC[C@H](C)O3)cc1 | -0.7 | 79.7 | -0.1 | nt | nt | nt | nt

Assay outcomes as filed in PubChem BioAssay.
